Test results taken from ChEMBL document CHEMBL4602615, “Upregulation of p53 through induction of MDM2 degradation: Amino acid prodrugs of anthraquinone analogs” (Bioorg Med Chem Lett, 2020).
Converted amounts (≈) assume the structure as drawn. The source made the active and inactive calls. The rule behind the calls is not given here.

Assays:
HeLa = assay: Cytotoxicity against human HeLa cells assessed as reduction in cell viability by WST8 assay; format: functional, cell-based
Outline: (§1)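 WST-8 viability read-out in HeLa cells and in an in-house established wild-type p53 leukemia line (EU-1). IC50 derived from the concentration–response data.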

[1] = Cytotoxicity against human EU1 cells assessed as reduction in cell viability by WST8 assay; format: functional, cell-based; details: EU-1; outline: as §1
[2] = Prodrug conversion in PBS buffer assessed as half life at pH 7.4 and 37 degC by HPLC analysis; format: physicochemical
[3] = Prodrug conversion assessed as porcine liver Esterase-mediated compound hydrolysis by measuring half life by HPLC analysis; format: ADME, Sus scrofa; details: pig, isolated protein
Outline: (§2)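 Amino-acid ester prodrugs incubated with the hydrolytic enzyme in PBS, pH 7.4, at 37 °C. Release of parent anthraquinone monitored by HPLC, and half-life derived.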

[4] = Prodrug conversion assessed as porcine pancreas Kallikrein-mediated compound hydrolysis by measuring half life by HPLC analysis; format: ADME, Sus scrofa; details: pig; outline: as §2
[5] = Aqueous solubility of compound in PBS buffer at pH 7.4 by HPLC analysis; format: physicochemical
[6] = Prodrug conversion in cell culture media assessed as half life; format: physicochemical
[7] = target: E3 ubiquitin-protein ligase Mdm2 (Homo sapiens) (UniProt Q00987); assay: Induction of MDM2 degradation in human EU1 cells assessed as downregulation of MDM2 protein expression incubated for 15 hrs by Western blot analysis; format: cell-based
Outline: (§3)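 EU-1 is an in-house established leukemia line carrying wild-type p53. Cells were exposed across a series of concentrations and incubation times, then lysed. MDM2 and p53 protein levels were read by Western blot.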

[8] = target: E3 ubiquitin-protein ligase Mdm2 (Homo sapiens) (UniProt Q00987); assay: Induction of MDM2 degradation in human EU1 cells assessed as downregulation of MDM2 protein expression at 1 uM by Western blot analysis; format: cell-based; details: TDE = time-dependent effect; outline: as §3
[9] = target: E3 ubiquitin-protein ligase Mdm2 (Homo sapiens) (UniProt Q00987); assay: Induction of MDM2 degradation in human EU1 cells assessed as upregulation of p53 protein expression incubated for 15 hrs by Western blot analysis; format: cell-based; outline: as §3
[10] = target: E3 ubiquitin-protein ligase Mdm2 (Homo sapiens) (UniProt Q00987); assay: Induction of MDM2 degradation in human EU1 cells assessed as upregulation of p53 protein expression at 1 uM by Western blot analysis; format: cell-based; details: TDE = time-dependent effect; outline: as §3
[11] = target: E3 ubiquitin-protein ligase Mdm2 (Homo sapiens) (UniProt Q00987); assay: Induction of MDM2 degradation in human EU1 cells assessed as downregulation of MDM2 protein expression at 0.8 uM incubated for 15 hrs by Western blot analysis; format: cell-based; outline: as §3
[12] = target: E3 ubiquitin-protein ligase Mdm2 (Homo sapiens) (UniProt Q00987); assay: Induction of MDM2 degradation in human EU1 cells assessed as upregulation of p53 protein expression at 0.8 uM incubated for 15 hrs by Western blot analysis; format: cell-based; outline: as §3
[13] = target: E3 ubiquitin-protein ligase Mdm2 (Homo sapiens) (UniProt Q00987); assay: Induction of MDM2 degradation in human EU1 cells assessed as downregulation of MDM2 protein expression at 1 uM incubated for 4 to 16 hrs by Western blot analysis; format: cell-based; outline: as §3
[14] = target: E3 ubiquitin-protein ligase Mdm2 (Homo sapiens) (UniProt Q00987); assay: Induction of MDM2 degradation in human EU1 cells assessed as upregulation of p53 protein expression at 1 uM incubated for 4 to 8 hrs by Western blot analysis; format: cell-based; outline: as §3
[15] = Prodrug conversion in none-denaturated human EU1 cell lysates assessed as N-[4,5-bis(2-hydroxyethoxy)-9,10-dioxo-2-anthryl]-2-chloro-acetamide release measured within 15 mins by HPLC analysis; format: ADME, subcellular, Lysate; details: 0.25 h
Outline: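 Prodrug incubated with non-denatured lysate of EU-1 cells, an in-house wild-type p53 leukemia line, to assess activation by cellular components. Read-out was cleavage of the amino acid ester bond releasing the parent anthraquinone, followed over time.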

[16] = PBS buffer, read-out: solubility

E3 ubiquitin-protein ligase Mdm2 (Homo sapiens), sequence (Q00987 whole entry, looked up): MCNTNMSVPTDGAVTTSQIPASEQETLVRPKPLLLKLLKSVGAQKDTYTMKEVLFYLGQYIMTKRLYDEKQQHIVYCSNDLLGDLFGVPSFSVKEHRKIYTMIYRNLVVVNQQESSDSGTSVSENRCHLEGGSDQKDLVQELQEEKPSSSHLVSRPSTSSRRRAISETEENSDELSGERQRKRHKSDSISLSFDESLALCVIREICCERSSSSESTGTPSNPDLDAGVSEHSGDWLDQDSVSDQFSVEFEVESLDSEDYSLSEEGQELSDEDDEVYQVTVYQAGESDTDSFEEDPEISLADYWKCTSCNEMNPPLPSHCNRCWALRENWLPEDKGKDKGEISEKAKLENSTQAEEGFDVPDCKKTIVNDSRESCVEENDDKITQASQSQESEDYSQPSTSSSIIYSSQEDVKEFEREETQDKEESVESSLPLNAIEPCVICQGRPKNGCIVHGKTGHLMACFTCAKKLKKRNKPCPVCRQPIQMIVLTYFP

| SMILES | IC50 (HeLa) | IC50 [1] | t1/2 [2] | t1/2 [3] | t1/2 [4] | solubility [5, 16] | t1/2 [6] | solubility ([5]; buffer) | Activity [7] | Activity [8] | Activity [9] | Activity [10] | Activity [11] | Activity [12] | Activity [13] | Activity [14] | Drug metabolism [15] |
| --- | --- | --- | --- | --- | --- | --- | --- | --- | --- | --- | --- | --- | --- | --- | --- | --- | --- |
| CSCC[C@H](N)C(=O)OCCOc1cccc2c1C(=O)c1c(OCCOC(=O)[C@@H](N)CCSC)cc(NC(=O)CCl)cc1C2=O.Cl | 7.07 µM | 1.24 µM | 44.8 min | 3.7 min | 12 min | > 100 mg/mL |  |  |  |  |  |  |  |  |  |  |  |
| Cl.NCC(=O)OCCOc1cccc2c1C(=O)c1c(OCCOC(=O)CN)cc(NC(=O)CCl)cc1C2=O | 3.66 µM | 1.1 µM | 31.5 min | 10.1 min | 35.9 min | > 100 mg/mL | 19.3 min |  |  |  |  |  |  |  |  |  |  |
| Cl.N[C@@H](Cc1ccccc1)C(=O)OCCOc1cccc2c1C(=O)c1c(OCCOC(=O)[C@@H](N)Cc3ccccc3)cc(NC(=O)CCl)cc1C2=O | 5.64 µM | 1.23 µM | 73.7 min | 1 min | 6.5 min |  |  | 703 mg/mL |  |  |  |  |  |  |  |  |  |
| Cl.N[C@@H](CCC(=O)O)C(=O)OCCOc1cccc2c1C(=O)c1c(OCCOC(=O)[C@@H](N)CCC(=O)O)cc(NC(=O)CCl)cc1C2=O | 9.11 µM | 3.21 µM | 268.6 min | 117.9 min | 110 min | > 100 mg/mL | 156.1 min |  |  |  |  |  |  |  |  |  |  |
| O=C(CCl)Nc1cc(O)c2c(c1)C(=O)c1cccc(O)c1C2=O |  |  |  |  |  |  |  | 0.0085 mg/mL (≈ 25.6 µM) |  |  |  |  |  |  |  |  |  |
| CC(C)C[C@H](N)C(=O)OCCOc1cccc2c1C(=O)c1c(OCCOC(=O)[C@@H](N)CC(C)C)cc(NC(=O)CCl)cc1C2=O.Cl | 2.8 µM | 1.17 µM | 127.7 min | 2.5 min | 39.6 min | > 100 mg/mL |  |  |  |  |  |  |  |  |  |  |  |
| O=C(CCl)Nc1cc(OCCO)c2c(c1)C(=O)c1cccc(OCCO)c1C2=O | 3.76 µM | 0.89 µM |  |  |  |  |  | 0.06 mg/mL (≈ 143 µM) | Dose-dependent effect | Tde | Dose-dependent effect | Tde | Active | Active | Active | Active |  |
| C[C@H](N)C(=O)OCCOc1cccc2c1C(=O)c1c(OCCOC(=O)[C@H](C)N)cc(NC(=O)CCl)cc1C2=O.Cl | 8.21 µM | 1.66 µM | 100.9 min | 6.2 min | 24.7 min | > 100 mg/mL |  |  |  |  |  |  |  |  |  |  |  |
| Cl.NC(=O)CC[C@H](N)C(=O)OCCOc1cccc2c1C(=O)c1c(OCCOC(=O)[C@@H](N)CCC(N)=O)cc(NC(=O)CCl)cc1C2=O | 12.3 µM | 1.45 µM | 137.1 min | 73 min | 66.9 min | > 100 mg/mL |  |  |  |  |  |  |  |  |  |  |  |
| Cl.N=C(N)NCCC[C@H](N)C(=O)OCCOc1cccc2c1C(=O)c1c(OCCOC(=O)[C@@H](N)CCCNC(=N)N)cc(NC(=O)CCl)cc1C2=O | 13 µM | 2.07 µM | 187.1 min | 63 min | 0.2 min | > 100 mg/mL |  |  |  |  |  |  |  |  |  |  |  |
| CC[C@H](C)[C@H](N)C(=O)OCCOc1cccc2c1C(=O)c1c(OCCOC(=O)[C@@H](N)[C@@H](C)CC)cc(NC(=O)CCl)cc1C2=O.Cl | 5.75 µM | 1.14 µM | 154.5 min | 24.3 min | 48.4 min | > 100 mg/mL |  |  |  |  |  |  |  |  |  |  |  |
| Cl.NCCCC[C@H](N)C(=O)OCCOc1cccc2c1C(=O)c1c(OCCOC(=O)[C@@H](N)CCCCN)cc(NC(=O)CCl)cc1C2=O | 10.7 µM | 1.28 µM | 140.8 min | 44.2 min | 2.4 min | > 100 mg/mL |  |  |  |  |  |  |  |  |  |  |  |
| Cl.N[C@@H](Cc1ccc(O)cc1)C(=O)OCCOc1cccc2c1C(=O)c1c(OCCOC(=O)[C@@H](N)Cc3ccc(O)cc3)cc(NC(=O)CCl)cc1C2=O | 5.4 µM | 1.27 µM | 70.6 min | 1.7 min | 6.5 min | > 100 mg/mL |  |  |  |  |  |  |  |  |  |  |  |
| CC(C)[C@H](N)C(=O)OCCOc1cccc2c1C(=O)c1c(OCCOC(=O)[C@@H](N)C(C)C)cc(NC(=O)CCl)cc1C2=O.Cl | 4.15 µM | 1.08 µM | 147.7 min | 25.3 min | 126.3 min | > 100 mg/mL |  |  |  |  |  |  |  |  |  |  | Metabolite_Detected |
